The values below come from PMC11720871 (Results in chemistry, 2024).

The test system of data set [1] is MDA-MB-231 VIM RFP cells. The data set can be described thus: CCK-8 viability assay, cancer cells. Conditions: read-out: IC50 Cancer MDA-MB-231 VIM RFP. Type of data set: cell-based, human. In short, it runs like this: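 MDA-MB-231 VIM RFP cells were grown in EMEM with 10% FBS, 0.01 mg ml−1 insulin, 10 μg ml−1 blasticidin S and 1% pen/strep at 37 °C, 5% CO2. Cells were seeded at 1.5 × 10^4 cells/well and exposed to 0–100 μM test compound, alone or with a fixed 50 μM BBC, for 24, 48 or 72 h. WST-8 (CCK-8) absorbance was read at 450 nm, and IC50 was taken from concentration–viability curves.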

Another data set concerns MCF-10A cells. Nature of the data set: CCK-8 viability assay, non-cancer cells. To be noted: read-out: IC50 Non-cancer MCF-10A. Type of data set: cell-based, human.
In data set [2] the test system is MDA-MB-231 VIM RFP cells. Nature of the data set: Cell cycle analysis by flow cytometry. The class given is cell-based, human. To be noted: complex 20 μM and/or BBC 50 μM, 24 h. In short, it runs like this:
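Cells were plated at 1 × 10^6 cells/mL in 6-well plates and treated 24 h with 20 μM complex and/or 50 μM BBC. They were washed in PBS, fixed in ice-cold 70% EtOH at 4 °C for 2 h, washed again and stained with DAPI. Flow cytometry read at 450/50 nm, and G1, S and G2 fractions were gated. Triplicate; mean + std. err.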

For data set [3], the system named is Caspase 3/7 in MDA-MB-231 VIM RFP cells. Nature of the data set: Caspase-Glo 3/7 luminescence assay. Type of data set: cell-based, human. Conditions: complex 20 μM and/or BBC 50 μM, 24 h. In short, it runs like this:
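Cells were seeded at 1.5 × 10^4 cells/well and treated for 24 h with 20 μM complex and/or 50 μM BBC. Caspase-Glo 3/7 reagent was added and luminescence read. Mean ± SE, n = 3.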

Data set [4] relates to p-MLKL in MDA-MB-231 VIM RFP cells. Nature of the data set: Western blot analysis of p-MLKL. The class given is cell-based, human. To be noted: complex 20 μM and/or BBC 50 μM, 24 h; relative to GAPDH. In short, it runs like this: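 Cells were plated at 1 × 10^6 cells/mL in 6-well plates and treated 24 h with 20 μM complex and/or 50 μM BBC. RIPA lysates were BCA-normalised, and equal protein was run on 10% SDS-PAGE (100 V, 2 h) and transferred to nitrocellulose (60 V, 90 min). After TBS blocking for 30 min, p-MLKL and GAPDH primaries were applied overnight at 4 °C, then Alexa Fluor Plus 488 secondary for 1 h at RT. Band densitometry was expressed relative to GAPDH.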

The subject of data set [5] is breast cancer MCF-7 cells. Conditions: single agent; cited from earlier work.
Data set [6] has as its system human cervical cancer HeLa cells. To be noted: cited from earlier work.
A further data set has as its system BT549 cells. Conditions: 48 h of treatment; cited from earlier work.
A further data set deals with MDA-MB-231 cells. Conditions: 48 h of treatment; cited from earlier work.
Data set [7] relates to non-cancer human prostate epithelial cells. Conditions: berberine 10–100 μM; cited from earlier work.
The test system of the next data set is pregnant rats. To be noted: high dose (500–600 times more than human dosage); cited from earlier work.
Data set [8] deals with prostate cancer PC3 cells. To be noted: cited from earlier work.

Like-named read-outs stand apart in the source and are kept apart here. A value given as a limit tells only on which side of the number the result lay.

As to `COc1ccc2cc3[n+](cc2c1OC)CCc1cc2c(cc1-3)OCO2` [Berberine chloride (BBC), berberine chloride], the IC50 in the data set with MDA-MB-231 VIM RFP cells [1] (Homo sapiens, MDA-MB-231, 24 h) is 48.3 ± 2.4 µM; with MDA-MB-231 VIM RFP cells [1] (Homo sapiens, MDA-MB-231, 48 h), 31.8 ± 2.6 µM; in the data set with MDA-MB-231 VIM RFP cells [1] (Homo sapiens, MDA-MB-231, 72 h) it was 25.6 ± 1.9 µM; with MCF-10A cells (Homo sapiens, MCF-10A, 24 h), greater than 100 µM; in the data set with MCF-10A cells (Homo sapiens, MCF-10A, 48 h), greater than 100 µM; with MCF-10A cells (Homo sapiens, MCF-10A, 72 h), 92.3 ± 1.4 µM. In the data set on MDA-MB-231 VIM RFP cells [2], the “Fraction of cells in G2 phase” value amounted to 33.8%. Further, the “Caspase 3/7 activity (luminescence)” value in data set [3] is recorded as “activation in caspase 3/7”. Further, in [4], the “p-MLKL level, western blot” value was “low level of p-MLKL”.
Take `N.N.[Cl][Pt][Cl]` [Cisplatin]: the IC50 with MDA-MB-231 VIM RFP cells [1] (24 h incubation, CCK-8) is 28.1 ± 2.4 µM; with MDA-MB-231 VIM RFP cells [1] (48 h incubation, CCK-8) it was 24.7 ± 2.6 µM; in the data set on MDA-MB-231 VIM RFP cells [1] (72 h incubation, CCK-8), 22.2 ± 1.8 µM; in the data set with MCF-10A cells (24 h incubation, CCK-8) it was 41.2 ± 1.9 µM; in the data set with MCF-10A cells (48 h incubation, CCK-8), 34.2 ± 2.7 µM; in [5], 49.5 ± 1.62 µM.
In the case of `COc1ccc2cc3[n+](cc2c1OC)CCc1cc2c(cc1-3)OCO2` [berberine], the results for the IC50 (in data set [5]; with BT549 cells; in the data set on MDA-MB-231 cells) were 52.2 ± 1.59 µM, 16.575 ± 1.219 µg/mL and 18.525 ± 6.139 µg/mL, respectively. Also, the “Enhancement of toxicity of berberine when combined with cisplatin” value in [6] (berberine 50 μg/mL combined with 5 μM of cisplatin) is “around 54%”. Further, the Cytotoxic effect result in data set [6] (dose of 50 μg/mL) is “significant cytotoxic effect”; in data set [7], “did not show a significant cytotoxic effect”. Moreover, the Reproductive toxicity entry with pregnant rats is “no significant reproductive toxicity”. Further, the figures for the Cell cycle arrest entry in data set [8] (10 μM) and in [8] (50 μM) were “induced G0/G1 cell cycle arrest” and “inhibited the cell cycle at G2/M phase”, respectively.
